Experimental data taken from ChEMBL document CHEMBL1154741, “Radiosynthesis and radiopharmacological evaluation of cyclin-dependent kinase 4 (Cdk4) inhibitors” (Eur J Med Chem, 2010).

Legend:
[1] = molecular target: Cyclin-dependent kinase 2 (Homo sapiens, UniProt P24941); assay: Inhibition of CDK2
[2] = molecular target: Cyclin-dependent kinase 1 (Homo sapiens, UniProt P06493); assay: Inhibition of CDK1
[3] = molecular target: Cyclin-dependent kinase 4 (Homo sapiens, UniProt P11802); assay: Inhibition of CDK4
[4] = Stability in PBS buffer at pH7.4 after 24 hrs by HPLC; assay type: physicochemical; conditions: pH 7.4, read-out: Stability
Method in brief: (§1)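 50 kBq radiotracer was added to 1 mL of PBS (0.1 M, pH 7.4), ethanol, culture medium (RPMI + 10% FKS + 1% pen/strep) or fresh rat plasma and held at 37 °C for 30 min or 24 h. Samples were analysed by radio-HPLC on a C18 column with a Soerensen buffer (0.01 M, pH 7.4)/methanol gradient; intact tracer is reported as percent.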

[5] = Stability in cell culture medium after 24 hrs by HPLC; assay type: physicochemical; conditions: read-out: Stability; method in brief: as §1
[6] = Stability in PBS buffer at pH7.4 after 30 mins by HPLC; assay type: physicochemical; conditions: pH 7.4, read-out: Stability; method in brief: as §1
Liver = assay: Biodistribution in Wistar rat liver at 0.2 to 0.3 MBq, iv after 5 mins; assay type: ADME, organism-based; conditions: in vivo
Method in brief: (§2)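 Normal male Wistar rats (180 ± 20 g) given a single iv tail-vein injection of 0.2–0.3 MBq radiotracer in solution containing 1% HSA. Under ether anaesthesia at 5 min p.i., blood was taken by heart puncture and the animals euthanized. Organs were removed, weighed and counted in a calibrated well counter. Results are SUV = (organ activity/organ weight)/(given activity/body weight); mean ± SD, n = 8.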

[7] = Stability in ethanol after 30 mins by HPLC; assay type: physicochemical; conditions: read-out: Stability; method in brief: as §1
Lung = assay: Biodistribution in Wistar rat lung at 0.2 to 0.3 MBq, iv after 5 mins; assay type: ADME, organism-based; conditions: in vivo; method in brief: as §2
[8] = Stability in Wistar rat plasma after 30 mins; assay type: ADME, cell-free; conditions: read-out: Stability; method in brief: as §1
[9] = Stability in Wistar rat plasma after 24 hrs; assay type: ADME, cell-free; conditions: read-out: Stability; method in brief: as §1
Kidney = assay: Biodistribution in Wistar rat kidney at 0.2 to 0.3 MBq, iv after 5 mins; assay type: ADME, organism-based; conditions: in vivo; method in brief: as §2
[10] = Lipophilicity log D at pH 7.4; assay type: physicochemical; conditions: buffer
[11] = Stability in ethanol after 24 hrs by HPLC; assay type: physicochemical; conditions: read-out: Stability; method in brief: as §1
HT-29 = assay: Cellular uptake in human HT-29 cells measured per mg of protein at 25 kBq after 1 hr; assay type: ADME, cell-based; conditions: ht-29, 1 h
Method in brief: (§3)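 HT-29 cells in McCoy's 5A and FaDu cells in RPMI 1640, both with 10% FBS, were seeded at 5 × 10⁴ cells/well and left overnight. About 25 kBq radiotracer in 0.25 mL medium was added at 37 °C. Cells were washed three times with ice-cold PBS, lysed in 0.1 M NaOH/1% SDS and gamma-counted. Protein was measured by BCA; results are %ID/mg protein.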

FaDu = assay: Cellular uptake in human FADU cells measured per mg of protein at 25 kBq after 1 hr; assay type: ADME, cell-based; method in brief: as §3

Sequence of Cyclin-dependent kinase 4 (P11802 whole entry): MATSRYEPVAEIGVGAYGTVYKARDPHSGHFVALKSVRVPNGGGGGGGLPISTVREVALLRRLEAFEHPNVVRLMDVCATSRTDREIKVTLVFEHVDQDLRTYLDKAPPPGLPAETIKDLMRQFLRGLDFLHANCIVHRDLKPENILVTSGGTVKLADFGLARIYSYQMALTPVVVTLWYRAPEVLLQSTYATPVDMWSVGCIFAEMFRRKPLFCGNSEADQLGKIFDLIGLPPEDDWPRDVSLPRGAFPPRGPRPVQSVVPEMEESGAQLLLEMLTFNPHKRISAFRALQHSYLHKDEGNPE
Sequence of Cyclin-dependent kinase 1 (P06493 whole entry): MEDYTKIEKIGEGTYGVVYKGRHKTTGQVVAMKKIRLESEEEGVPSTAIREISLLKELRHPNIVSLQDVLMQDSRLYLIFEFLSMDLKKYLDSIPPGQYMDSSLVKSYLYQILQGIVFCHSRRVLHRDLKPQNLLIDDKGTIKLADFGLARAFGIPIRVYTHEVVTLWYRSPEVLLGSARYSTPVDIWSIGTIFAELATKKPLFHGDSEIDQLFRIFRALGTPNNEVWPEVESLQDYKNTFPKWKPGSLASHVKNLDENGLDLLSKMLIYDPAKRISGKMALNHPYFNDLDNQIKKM

IC50 [1] | IC50 [2] | IC50 [3] | remaining at 24 h [4] | remaining at 24 h [5] | remaining at 0.5 h [6] | SUV (Liver) | remaining at 0.5 h [7] | SUV (Lung) | remaining at 0.5 h [8] | remaining at 24 h [9] | SUV (Kidney) | logD [10] | remaining at 24 h [11] | Drug uptake (HT-29) | Drug uptake (FaDu) | Compound
> 360 nM | > 360 nM | < 20 nM |  |  |  |  |  |  |  |  |  |  |  |  |  | Cc1c(I)c(=O)n(C2CCCC2)c2nc(Nc3ccc(N4CCNCC4)cc3)ncc12
 |  | < 20 nM |  |  |  |  |  |  |  |  |  |  |  |  |  | O=c1ccc2cnc(Nc3ccc(N4CCC(CCCO)CC4)cc3)nc2n1C1CC2CCC1C2 (stereo not drawn)
 |  |  | 86% | 96% | 92% | > 3.2 | 93% | 8.67 | 93% | 94% | > 3.2 | 2.77 | 94% | 750 %Idose |  | Cc1c([124I])c(=O)n(C2CCCC2)c2nc(Nc3ccc(N4CCNCC4)cc3)ncc12
 |  |  | 95% | 97% | 97% | > 3.2 | 98% | 8.43 | 94% | 94% | > 3.2 | 1.99 | 97% |  | 900 %Idose | Cc1c([124I])c(=O)n(C2CCCC2)c2nc(Nc3ccc(N4CCNCC4)cn3)ncc12
